MDM2 E3 inh: MDM2-luciferase reporter signal enhancers, primary screen, MDM2 E3 ligase inhibitor project, cell-based, luminescence, 1536-well. E3 ubiquitin-protein ligase Mdm2 (Homo sapiens), Q00987. cell-based MDM2 ubiquitination luciferase reporter, 2 h; 0 = plate control, 100 = twice control, blank-subtracted. signal enhancement, % at 5 µM. hit rate 0.11% among 210,000. AID 1230, 2008;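 active = signal enhancement of 30% or more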;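 note: luminescence tracks abundance of the self-degrading MDM2-luciferase fusion protein; higher signal means inhibition of MDM2 E3 ligase activity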
Target sequence (Q00987 whole entry, looked up, the tested form may be a part): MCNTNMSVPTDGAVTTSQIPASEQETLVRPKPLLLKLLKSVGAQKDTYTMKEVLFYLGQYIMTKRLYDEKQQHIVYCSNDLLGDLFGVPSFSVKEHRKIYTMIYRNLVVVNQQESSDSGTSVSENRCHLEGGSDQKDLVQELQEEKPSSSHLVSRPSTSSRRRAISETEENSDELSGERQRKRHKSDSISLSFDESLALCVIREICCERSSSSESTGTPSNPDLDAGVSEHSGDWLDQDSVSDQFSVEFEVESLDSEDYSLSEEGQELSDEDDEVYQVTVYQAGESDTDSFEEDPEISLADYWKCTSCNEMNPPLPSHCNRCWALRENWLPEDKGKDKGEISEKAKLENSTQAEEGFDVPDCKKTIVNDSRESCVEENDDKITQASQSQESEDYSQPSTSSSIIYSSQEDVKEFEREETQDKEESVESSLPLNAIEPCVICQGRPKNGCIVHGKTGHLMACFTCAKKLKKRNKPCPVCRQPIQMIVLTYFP
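Test system: stable mammalian line carrying autodegrading MDM2–luciferase fusion reporter; quantity: 2000 cells in each well; times: 4 h cell settling then 2 h compound exposure, 37 °C; detection: luminescence with SteadyLite reagent, 15 min at room temperature; evaluation: percent signal gain over controls, blank-subtracted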
S1P4 antagonist: S1P4 receptor antagonists, primary screen, cell-based. S1P4-expressing cells, antagonist mode, reporter read-out. inhibition, % at 4.98 µM. hit rate 0.26% among 220,000. AID 1510, 2009; in the data active = inhibition above about 29%;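 note: 0% = wells stimulated with agonist and 100% = vehicle wells without agonist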
S1P3 antagonist: S1P3 receptor antagonists, primary screen, cell-based | Sphingosine 1-phosphate receptor 3 (Homo sapiens), Q99500 | CHO S1P3 NFAT-BLA reporter, FRET fluorescence, antagonist mode | inhibition, % at 4.98 µM | hit rate 0.27% among 170,000;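 active = inhibition above the plate cutoff, the mean inhibition of test wells on that plate plus 3 SD, cut at about 28% in these data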;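 note: cells challenged with S1P at its EC80 of 0.8 µM; blue over green emission ratio from cleaved BLA substrate after 4 h stimulation; 0% = S1P-stimulated wells and 100% = unstimulated DMSO-only wells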
L major viab: Leishmania major promastigote growth inhibition, primary screen. Leishmania major promastigotes, resazurin fluorescence viability. inhibition, % at 10 µM. hit rate 9% among 200,000. AID 1063, 2008; in the data active = inhibition above about 50%;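 note: promastigotes grown with compound for 44 hours at 28 °C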
S1P4 agonist: S1P4 receptor agonists, primary screen, cell-based. Sphingosine 1-phosphate receptor 4 (Homo sapiens), O95977. S1P4-expressing cell line, agonist reporter assay. activation, % at 4.98 µM. hit rate 0.35% among 220,000. AID 1509, 2009; in the data active = activation above about 11%;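 note: 0% = DMSO vehicle and 100% = reference agonist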
* hit, by the source's call; · = not tested or not shown. The sample as a whole holds a higher share of hits than the screen did.

SMILES	MDM2 E3 inh	S1P4 antagonist	S1P3 antagonist	L major viab	S1P4 agonist
Cc1ccc(-n2cc(CN3CCC(CO)(Cc4ccccc4)CC3)cn2)cc1	-8	-9	-3	80*	0
CCCCNC(=O)c1cn(-c2ccc(OCC)cc2)c(=O)c2cc(OC)c(OC)cc12	-17	-19	·	-8	-1
COCCCN(C(=S)Nc1ccc(OC)cc1)C(C)c1ccncc1 (configuration not stated)	·	10	0	3	0
Cc1cccc2c1NC(=O)C21N2CCCC2C(C(=O)c2ccc3ccccc3c2)C12C(=O)Nc1ccccc12 (configuration not stated)	·	12	3	·	0
CCc1cccc(OCCCCNCCCOC)c1	-6	-38	-3	99*	0
CCOC(=O)c1cc(-c2ccccc2)sc1NC(=O)CN1C(=O)NC(CC)(c2ccccc2)C1=O (configuration not stated)	-13	0	·	51*	-3
C/C(=C\C(=O)c1sccc1Cl)N(C)C	-10	-3	4	6	-1
O=C(CCc1nc2ccccc2c(=O)[nH]1)OCc1cccc(C(F)(F)F)c1	0	-9	-1	63*	-1
CCC(CO)NCc1ccc(OC2CCCC2)cc1 (configuration not stated)	8	-14	·	86*	-2
O=C(N/N=C/c1c(O)ccc2ccccc12)c1[nH]ncc1Br	-12	1	8	100*	-1
CN(C)CCNc1oc(COc2ccc(-c3ccccc3)cc2)nc1C#N	5	10	-7	66*	-1
Cc1cc(C)c(C)c(S(=O)(=O)N2C(=S)NC(=O)C2C(C)C)c1C (configuration not stated)	-5	9	·	5	-2
O=C1C=C(Nc2ccccc2C(=O)O)c2ccccc2C1=O	·	-8	-3	·	0
Oc1ccc2ccccc2c1/C=N/c1nccs1	-9	-1	·	-4	1
O=C(CSc1nc2[nH]ncc2c(=O)[nH]1)NCCc1ccccc1	-4	-12	-5	-6	0
CC(=O)NCCCNS(=O)(=O)c1ccc(C)cc1	3	-18	-4	-3	3
CC(C)(C)/C(Cn1cncn1)=N\OC(=O)Nc1ccc(Cl)cc1	2	7	9	85*	1
CC1=C(C(=O)OCCOC(C)C)C(c2cc3c(cc2Br)OCO3)CC(=O)N1 (configuration not stated)	-13	9	·	98*	-2
CCCCNC(=O)c1cn(C)c2ccc(S(=O)(=O)N3CCOCC3)cc2c1=O	·	·	-6	·	·
CCOc1cc(CNC(C)(C)C)ccc1OCC(=O)Nc1cccc(C(F)(F)F)c1	-12	7	-20	84*	-2
CCCc1nc(-c2cc3ccc(C)cc3[nH]c2=O)no1	-3	-9	·	22	-2
COc1ccc(C(=O)O/N=C(\N)Cc2ccc(Cl)c(Cl)c2)cc1OC	1	-13	-1	81*	3
Cc1cc2nc(C)n(CCCNC(=O)Nc3ccc(F)cc3)c2cc1C	-17	-12	·	91*	1
Cc1ccc(NC(=O)COc2ccc(Br)cc2C)cc1	10	-14	5	-6	-2
COc1ccc(OC)c(NC(=O)CC2SC(=Nc3ccc(F)cc3)N(CCC3=CCCCC3)C2=O)c1 (configuration not stated)	-16	-5	0	55*	-2
SMILES	MDM2 E3 inh	S1P4 antagonist	S1P3 antagonist	L major viab	S1P4 agonist
Cc1cc(/C=C(\C#N)C(=O)OCC(=O)NC(=O)NC(C)(C)C)c(C)n1CCC(C)C	-30	-13	·	3	2
O=C1C2C3C=CC(C3)C2C(=O)N1CCN1CCN(Cc2ccc([N+](=O)[O-])cc2)CC1 (configuration not stated)	-11	-3	-8	72*	1
Cc1nnc2sc(-c3cccc(NC(=O)c4ccc(-c5cccc(Cl)c5)o4)c3)nn12	·	-44	-3	98*	-2
O=C(CC1C(=O)NCCN1CC1CCCCC1)NCCc1ccc(F)cc1 (configuration not stated)	1	-4	-20	-4	1
COCCCn1cnnc1SCc1nc2sc(C(C)=O)c(C)c2c(=O)[nH]1	·	0	3	·	2
CCCCC1CC(CSC(=N)N)OC1=O (configuration not stated)	-22	-3	·	-2	-1
O=C(CC1SC(=Nc2ccc(OC(F)F)cc2)N(CCN2CCOCC2)C1=O)Nc1ccc(F)cc1F (configuration not stated)	-6	2	2	62*	0
O=C(CNC(=O)c1cccc(F)c1)N/N=C/c1cccc([N+](=O)[O-])c1	-3	-8	-5	81*	-2
CCOC(=O)Nc1c(Cl)n(C)c(=O)n(C)c1=O	·	3	-4	·	0
CCn1c2ccccc2c2cc(NC(=O)COc3ccc(OC)cc3)ccc21	4	1	·	1	4
COc1ccc2c(c1)-c1nc(/N=C/c3c(O)ccc4ccccc34)sc1CC2	-13	-18	-19	81*	3
CCOc1ccc(C(=O)Nc2nc3ccccc3[nH]2)cc1OCC	-8	-18	11	52*	1
Cc1nn(C)cc1CN(C)Cc1ccc(OCC(O)CN2CCCCC2)cc1 (configuration not stated)	-14	-11	2	2	0
C=C(C)COc1ccc2c(C)c(CC(=O)OC)c(=O)oc2c1C	-9	-16	-11	58*	0
Cc1[nH][nH]c(=O)c1C(c1ccc(-c2ccc(Cl)c(Cl)c2)o1)c1c(C)[nH][nH]c1=O	-19	-20	·	100*	2
COc1ccccc1NC(=O)CSc1nnc(CCC(=O)Nc2ccccc2F)n1C	-30	4	5	·	-1
COc1ccc(C(=O)/C=C/c2cn(CC(O)CN3CCOCC3)c3ccccc23)cc1 (configuration not stated)	-1	1	-14	37	4
Cc1ccc(S(=O)(=O)N2CCOCC2)cc1C(=O)NC(=S)N1CC(C)OC(C)C1 (configuration not stated)	-8	9	-6	·	1
Cc1cc(/C=N/n2cnnc2)c(C)n1-c1ccc(OCc2ccccc2F)cc1	-10	-17	68*	77*	3
Cc1cc(C)cc(NS(=O)(=O)c2ccc3c(c2)c(=O)n(C)c(=O)n3C)c1	-11	2	·	97*	-3
CCC(C)NC(=O)CS(=O)(=O)Cc1nc(-c2cccc(OC)c2)oc1C (configuration not stated)	-18	-8	85*	1	1
CC12CC(NC(=O)N1c1ccc(C(=O)N3CCN(c4ccccn4)CC3)cc1)c1ccccc1O2 (configuration not stated)	-2	7	4	-7	-2
O=C(CCCn1cnc([N+](=O)[O-])n1)Nc1ccc(Cl)c(Cl)c1	-2	-9	·	97*	2
CCc1ccccc1Nc1nc2ccccc2n1C(C)C	-15	-17	-7	36	1
COc1ccc(/C(C)=N/NC(=O)CNC(=O)CCc2ccccc2)c(OC)c1	2	-5	-19	·	0
